Compound activity (PubChem)
The list is not random: actives were taken first. Their share in the collection is about 2%.
HKDC1 inhibitor: inhibitors of human hexokinase HKDC1. Q2TB90. recombinant HKDC1, G6PDH/diaphorase resazurin coupled fluorescence. inhibition, % at 20 µM. hit rate 0.16% among 340,000. AID 493160;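 active means inhibition above about 35% when tested at 20 µM, limit read from the data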;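 further: plate controls were DMSO wells with enzyme for no effect and DMSO wells lacking enzyme for full effect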
Target sequence (Q2TB90 whole entry, looked up): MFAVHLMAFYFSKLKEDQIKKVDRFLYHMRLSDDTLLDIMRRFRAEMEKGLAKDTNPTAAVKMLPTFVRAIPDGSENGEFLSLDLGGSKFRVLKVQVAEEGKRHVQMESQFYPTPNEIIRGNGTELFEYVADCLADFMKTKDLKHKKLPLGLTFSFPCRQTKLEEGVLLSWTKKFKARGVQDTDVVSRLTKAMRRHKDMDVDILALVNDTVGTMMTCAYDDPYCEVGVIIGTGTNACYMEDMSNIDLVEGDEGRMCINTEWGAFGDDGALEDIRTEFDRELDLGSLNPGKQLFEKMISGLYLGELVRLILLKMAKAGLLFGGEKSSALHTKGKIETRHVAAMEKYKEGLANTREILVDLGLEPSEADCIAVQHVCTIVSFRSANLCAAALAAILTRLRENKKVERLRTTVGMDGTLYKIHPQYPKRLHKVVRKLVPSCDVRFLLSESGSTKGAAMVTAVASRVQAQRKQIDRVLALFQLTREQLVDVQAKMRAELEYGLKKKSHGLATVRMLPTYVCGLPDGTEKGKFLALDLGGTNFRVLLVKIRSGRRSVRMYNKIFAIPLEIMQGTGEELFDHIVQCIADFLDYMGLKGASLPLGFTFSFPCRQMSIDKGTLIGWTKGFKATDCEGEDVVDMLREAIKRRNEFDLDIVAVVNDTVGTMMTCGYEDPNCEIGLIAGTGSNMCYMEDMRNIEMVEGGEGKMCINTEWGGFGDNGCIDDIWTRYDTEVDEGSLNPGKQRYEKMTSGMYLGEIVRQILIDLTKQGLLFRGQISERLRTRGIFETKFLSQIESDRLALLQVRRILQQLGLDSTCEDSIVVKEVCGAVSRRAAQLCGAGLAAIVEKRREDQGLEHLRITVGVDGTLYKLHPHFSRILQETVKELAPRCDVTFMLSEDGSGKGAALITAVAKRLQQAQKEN
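Incubation: 90 min at room temperature in dark / Material: recombinant HKDC1 (HK5) hexokinase enzyme, produced in-house / Quantity: enzyme 5 µg/mL final / Compound: one dose of 20 µM, 1% DMSO / Reagent: glucose and ATP substrates / Buffer or medium: Tris pH 8.0 buffer with MgCl2, Tween-20, BSA, BME / Technique: resorufin fluorescence at 613 nm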
VIM-2 inhibitor: inhibitors of Pseudomonas aeruginosa VIM-2 metallo-beta-lactamase. hit rate 0.89% among 290,000. AID 1527. purified VIM-2, nitrocefin hydrolysis, epi-absorbance fluorescence. inhibition, % at 5.6 µM;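 active means inhibition above the mean of all tested compounds plus 3 SD, cutoff set per screening run, cut at about 7.5% in these data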;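 further: red hydrolysis product quenches plate fluorescence so inhibitors raise well fluorescence; 0% = enzyme with DMSO and 100% = DMSO without enzyme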
IMP-1 inhibitor: blocks Pseudomonas aeruginosa IMP-1 metallo-beta-lactamase; purified IMP-1, nitrocefin hydrolysis, epi-absorbance fluorescence; inhibition, % at 5.6 µM; hit rate 0.45% among 290,000; AID 1556;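 active means inhibition above the mean plus 3 SD of all compounds in the same screening run, cut at about 4.5% in these data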;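 further: 0% = IMP-1 with DMSO and 100% = DMSO wells lacking enzyme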
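Test system: recombinant IMP-1 enzyme, purified / Medium: HEPES buffer pH 7.1 with ZnSO4 and Brij 35 / Doses: single dose, 5.6 µM / Times: 25 °C, 15 min preincubation, 25 min reaction / Detection: Epi-absorbance via hydrolysed-nitrocefin quenching of white-plate fluorescence, 480/530 nm, EDTA stop / Evaluation: percent inhibition from optical density relative to buffer-blank wells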
ATG4B inh: blocks human ATG4B protease cleavage of LC3 substrate. inhibition, % at 8.33 µM. AID 504462. Q9Y4P1. hit rate 0.51% among 340,000. ATG4B cleavage of LC3-PLA2, NBD-HPC fluorescence, 1 h; in the data active means inhibition above about 40%
PvdQ inh: blocks Pseudomonas aeruginosa PvdQ acylase activity | purified PvdQ acylase, fluorescence plate reader | inhibition, % at 10 µM | hit rate 0.063% among 340,000 | AID 488965; in the data active means inhibition above about 30%, passing the limit was not always enough;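 further: 0% = vehicle neutral wells and 100% = reference inhibitor wells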
MIN6 prolif: MIN6 beta-cell proliferation induction | MIN6 cells proliferation, ATPlite luminescence, 48 h; cells starved in 0.2% serum; 100% = growth in 10% serum | proliferation, % at 10 µM | hit rate 0.29% among 330,000;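 active means compounds whose signal lies at least 3.5 SD above the mean of all wells on their plate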;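 further: 0% = DMSO-treated cells in low-serum medium and 100% = 10% serum control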
ATG4B confirm: ATG4B (human) inhibition, single-dose confirmed; shares compounds with ATG4B inh; ATG4B protease fluorescent substrate cleavage assay; inhibition, % at 8.33 µM; hit rate 92% among 320; in the data active means inhibition above about 39%
PLA2 counter: counter-screen for ATG4B inhibitors: human phospholipase A2; shares compounds with ATG4B inh; purified PLA2, NBD-C6-HPC fluorescence, 45 min; inhibition, % at 8.33 µM; hit rate 66% among 1,600; AID 588402; in the data active means inhibition above about 50%
An asterisk follows results filed as active.

How did Cc1cc(NS(=O)(=O)c2ccc(NC(=O)Cc3ccccc3)cc2)nc(C)n1 do in these assays?
HKDC1 inhibitor: -6.7; VIM-2 inhibitor: -0.6; IMP-1 inhibitor: -2.9; ATG4B inh: -4.0; PvdQ inh: -10.1; MIN6 prolif: -1.6

Results for C=CCOC(=O)C1=C(C)Nc2nnnn2C1c1cccs1 (stereo not drawn) ?
HKDC1 inhibitor: -7.5; VIM-2 inhibitor: -1.1; IMP-1 inhibitor: -1.4; ATG4B inh: -11.8; PvdQ inh: -7.2; MIN6 prolif: 1.8

How did Cc1c(Cl)cccc1NC(=S)NCc1cccs1 do in these assays?
HKDC1 inhibitor: -4.5; VIM-2 inhibitor: -2.1; IMP-1 inhibitor: -2.4; ATG4B inh: 57.1*; PvdQ inh: -2.8; MIN6 prolif: -4.6; PLA2 counter: 68.8*

Results for CCOC(=O)c1c(C)nc2sc(C(N)=O)c(N)c2c1-c1ccc(OC)cc1 ?
HKDC1 inhibitor: -12.0; VIM-2 inhibitor: -1.9; IMP-1 inhibitor: -2.1; ATG4B inh: 64.9*; PvdQ inh: 3.3; MIN6 prolif: 0.6; PLA2 counter: 73.9*

How did COc1ccc(CCNC(=O)c2ccc(CSc3ccccc3)o2)cc1 do in these assays?
HKDC1 inhibitor: 0.6; VIM-2 inhibitor: 0.7; IMP-1 inhibitor: -1.7; ATG4B inh: 3.5; PvdQ inh: -18.1; MIN6 prolif: -3.0

How did O=C(C1=C(Nc2ccccc2)c2ccccc2S(=O)(=O)N1)c1ccccc1 do in these assays?
HKDC1 inhibitor: 0.4; VIM-2 inhibitor: 0.0; IMP-1 inhibitor: -1.3; ATG4B inh: 73.6*; PvdQ inh: -6.5; MIN6 prolif: -0.7; PLA2 counter: 83.2*

What do the screens show for `O=C(c1ccc(F)cc1)N1CCCC(C(=O)N2CCc3ccccc3C2)C1` (stereo not drawn)?
HKDC1 inhibitor: 2.9; VIM-2 inhibitor: -1.0; IMP-1 inhibitor: -2.7; ATG4B inh: -2.4; PvdQ inh: -17.9; MIN6 prolif: -1.3

What do the screens show for `COCc1ccc(C(=O)N2CCCC(Nc3ccc(C(C)C)cc3)C2)s1` (stereo not drawn)?
HKDC1 inhibitor: -0.1; VIM-2 inhibitor: -1.8; IMP-1 inhibitor: -2.2; ATG4B inh: 72.4*; PvdQ inh: -14.5; MIN6 prolif: -4.4; PLA2 counter: 75.6*

Results for COC(=O)c1sc2nc3c(c(-c4cccs4)c2c1N)CCCC3 ?
HKDC1 inhibitor: 3.4; VIM-2 inhibitor: -4.4; IMP-1 inhibitor: -2.7; ATG4B inh: 32.5; PvdQ inh: -15.1; MIN6 prolif: -4.2

How did Fc1ccc(NCc2ccccc2F)cc1Cl do in these assays?
HKDC1 inhibitor: -0.3; VIM-2 inhibitor: -1.3; IMP-1 inhibitor: -2.5; ATG4B inh: 41.5*; PvdQ inh: -5.4; MIN6 prolif: -1.4; ATG4B confirm: 68.5*; PLA2 counter: 28.8

Results for COC(=O)c1cccc(NC(=O)CC2C(=O)NCCN2C(=O)c2ccc(F)cc2F)c1 (stereo not drawn) ?
HKDC1 inhibitor: -5.9; VIM-2 inhibitor: -4.0; IMP-1 inhibitor: -3.9; ATG4B inh: -3.3; PvdQ inh: -9.5; MIN6 prolif: -1.6

How did COCCNC(=O)Cc1c(C)c2c(cc(C)c3c(C(C)(C)C)coc32)oc1=O do in these assays?
HKDC1 inhibitor: 0.2; VIM-2 inhibitor: 0.3; IMP-1 inhibitor: -4.8; ATG4B inh: -3.2; PvdQ inh: 8.6; MIN6 prolif: -2.8

How did Cn1c(-c2ccc3c(c2)OCO3)cnc1NCc1cccc(Cl)c1 do in these assays?
HKDC1 inhibitor: -4.2; VIM-2 inhibitor: -2.7; IMP-1 inhibitor: -4.1; ATG4B inh: 52.4*; PvdQ inh: -12.7; MIN6 prolif: -4.3; PLA2 counter: 57.6*

How did Clc1cccc(Cl)c1CNc1ccc(N2CCCC2)cc1 do in these assays?
HKDC1 inhibitor: 8.6; VIM-2 inhibitor: -2.8; IMP-1 inhibitor: -1.7; ATG4B inh: 42.6*; MIN6 prolif: -6.0; ATG4B confirm: 64.0*; PLA2 counter: 41.9

Results for Cc1ccc(Nc2ccc(C(N)=O)cc2[N+](=O)[O-])cc1C ?
HKDC1 inhibitor: 14.4; VIM-2 inhibitor: -5.0; IMP-1 inhibitor: -2.8; ATG4B inh: 65.1*; PvdQ inh: -15.5; MIN6 prolif: -0.2; PLA2 counter: 64.8*

How did NC(=O)c1ccc(C(F)(F)F)n(Cc2cccc(Cl)c2)c1=O do in these assays?
HKDC1 inhibitor: -3.6; VIM-2 inhibitor: -2.2; IMP-1 inhibitor: -3.9; ATG4B inh: 44.5*; PvdQ inh: -11.7; MIN6 prolif: -0.2; ATG4B confirm: 64.4*; PLA2 counter: 38.7

How did COc1ccc([N+](=O)[O-])cc1NC(=O)C1CCCCC1C(=O)O (stereo not drawn) do in these assays?
HKDC1 inhibitor: -2.6; VIM-2 inhibitor: -2.5; IMP-1 inhibitor: -1.0; ATG4B inh: -10.9; PvdQ inh: -1.7; MIN6 prolif: -1.1

Results for Cc1nn(-c2cccc(C(F)(F)F)c2)c(Cl)c1/C=N/Nc1cccc(C(=O)O)c1 ?
HKDC1 inhibitor: -2.6; VIM-2 inhibitor: 2.4; IMP-1 inhibitor: 0.1; ATG4B inh: 56.8*; PvdQ inh: 3.8; PLA2 counter: 66.7*

Results for CO/N=C/c1c(C(=O)OC)nn(-c2ccccc2)c1Cl ?
HKDC1 inhibitor: -7.3; VIM-2 inhibitor: 0.5; IMP-1 inhibitor: -0.9; ATG4B inh: -8.2; PvdQ inh: -9.7; MIN6 prolif: 0.4

Results for COc1cccc(CNC(=O)C2CCN(S(=O)(=O)c3ccc4c(c3)CC(C)N4C(=O)C3CC3)CC2)c1 (stereo not drawn) ?
HKDC1 inhibitor: -1.3; VIM-2 inhibitor: -1.4; IMP-1 inhibitor: -3.1; ATG4B inh: 56.2*; PvdQ inh: 2.0; MIN6 prolif: -2.8; PLA2 counter: 57.7*

How did C=CCC[C@H](Cc1ccc(F)cc1)C(=O)OC[C@H](C)NC(=O)[C@@H](CC=C)CC(=O)N[C@H](CO)Cc1ccccc1 do in these assays?
HKDC1 inhibitor: 8.0; ATG4B inh: -5.4; PvdQ inh: -8.8; MIN6 prolif: -4.8

What do the screens show for `O=C(Cc1ccccc1)Nc1ccccc1C(=O)Nc1ccccc1`?
HKDC1 inhibitor: 5.4; VIM-2 inhibitor: -0.9; IMP-1 inhibitor: -4.7; ATG4B inh: 5.8; PvdQ inh: -4.9; MIN6 prolif: 0.0

What do the screens show for `O=[N+]([O-])c1ccc(N/N=C/c2sc(N3CCOCC3)nc2-c2ccccc2)c(S(=O)(=O)Nc2ccccc2Cl)c1`?
HKDC1 inhibitor: -4.8; VIM-2 inhibitor: -0.1; IMP-1 inhibitor: 0.0; ATG4B inh: 62.0*; PvdQ inh: 8.3; PLA2 counter: 25.6

Results for O=S(=O)(Nc1ncnc2sc3c(c12)CCC3)c1ccc2ccccc2c1 ?
HKDC1 inhibitor: 3.4; VIM-2 inhibitor: -3.3; IMP-1 inhibitor: -1.2; ATG4B inh: 40.9*; PvdQ inh: -7.8; MIN6 prolif: 0.8; PLA2 counter: 55.7*

Results for CCCCCNC(=O)Cn1c(=O)c2c(ncn2CC(C)C)n(Cc2ccccc2)c1=O ?
HKDC1 inhibitor: -5.7; VIM-2 inhibitor: -2.0; IMP-1 inhibitor: -0.9; ATG4B inh: -18.7; PvdQ inh: -3.8; MIN6 prolif: -0.5
